# Experimental data gathered from unrelated publications.
# CDK4: Cyclin-dependent kinase 4 (CDK4, Homo sapiens, UniProt P11802)
Structure (SMILES),target,read-out,mode,method,concentration,measurement,result
Cc1nn(C)cc1-c1nc2c(N3CCN(Cc4ccc(Cl)cc4)CC3)c(Cl)cnc2[nH]1,"Serine/threonine-protein kinase MRCK beta (CDC42BPB, Homo sapiens, UniProt Q9Y5S2)",binding,,competition with immobilised ligand,1 µM,remaining binding,55%
COCCCOc1cc(C[C@@H](C[C@H](N)[C@@H](O)C[C@H](C(=O)NCC(C)(C)C(N)=O)C(C)C)C(C)C)ccc1OC,"Renin (REN, Homo sapiens, UniProt P00797)",enzyme activity,inhibitor,,10 nM,inhibition,70%
Clc1cccc(-c2c[nH]c3nccc(N4CCOCC4)c23)c1,"Serine/threonine-protein kinase 3 (STK3, Homo sapiens, UniProt Q13188)",thermal stability,,DSF,,ΔTm,> 7.4 °C
CCOC(=O)[C@H]1Cc2c(cc([N+](=O)[O-])cc2[N+](=O)[O-])[C@H](O)[C@]12C(=O)Nc1ccc(F)cc12,CDK4,cell-free assay,inhibitor,TR-FRET,1 µM,inhibition,32.6%
COc1ncccc1-c1cnn2ccc(N3CCN(C(=O)OC(C)C)CC3)nc12,"Myosin-IIIb (MYO3B, Homo sapiens, UniProt Q8WXR4)",binding,,competition with immobilised ligand,1 µM,remaining binding,100%
COC(=O)[C@H](CCCNC(=N)N)NC(=O)c1ccccc1,"Protein-arginine deiminase type-3 (PADI3, Homo sapiens, UniProt Q9ULW8)",enzyme activity,substrate,,,Km,10.8 mM
CCOC(=O)[C@H]1Cc2c(cc([N+](=O)[O-])cc2[N+](=O)[O-])[C@H](O)[C@]12C(=O)Nc1ccc(C)cc12,CDK4,cell-free assay,inhibitor,TR-FRET,1 µM,inhibition,27.1%
Nc1ncc(-c2nc(N3CCOCC3)nc(N3CCOCC3)n2)c(C(F)F)n1,"Fibroblast growth factor receptor 3 (FGFR3, Homo sapiens, UniProt P22607, G697C)",cell-free assay,,competition with immobilised ligand,10 µM,remaining binding,83%
CCOC(=O)[C@H]1Cc2c(cc([N+](=O)[O-])cc2[N+](=O)[O-])[C@@H](O)[C@@]12C(=O)Nc1ccc([N+](=O)[O-])cc12,CDK4,cell-free assay,inhibitor,TR-FRET,1 µM,inhibition,42.8%
C#Cc1n[nH]c2c(-c3cn([C@@H](C)c4ccccn4)c(=O)[nH]c3=O)cc(F)cc12,"Tyrosine-protein kinase Fes/Fps (FES, Homo sapiens, UniProt P07332)",enzyme activity,inhibitor,,0.1 µM,inhibition,10%
